Reference: ChEMBL document CHEMBL3792300, “Tuning Side Arm Electronics in Unsymmetrical Cyclotriazadisulfonamide (CADA) Endoplasmic Reticulum (ER) Translocation Inhibitors to Improve their Human Cluster of Differentiation 4 (CD4) Receptor Down-Modulating Potencies” (J Med Chem, 2016)

Key:
[1] = system: MT4; assay: Cytotoxicity against human MT4 cells after 48 hrs by MTS/PES method; format: cell-based; conditions: mt4, 48 h
Procedure, shortened: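 MT-4 cells at 10⁴ per well in DMEM with 10% FBS and 10 mM HEPES, incubated with compounds 48 h at 37 °C. Viability by MTS/PES; CC50 taken as the concentration reducing viability by 50%.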

[2] = Binding affinity to human CD4 signal peptide expressed in CHO cells assessed as down-modulation of YFP-fused CD4 expression after 24 hrs by flow cytometric analysis; format: cell-based
Procedure, shortened: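 CHO cells stably expressing human CD4 fused C-terminally to YFP, treated 24 h at 37 °C with 1:5 serial dilutions. Washed, fixed in 1% formaldehyde, flow cytometry with 488 nm excitation and YFP in FL-1. YFP median fluorescence as % of untreated cells after subtracting non-transfected background. IC50 = 50% decrease; mean ± SD, n ≥ 3.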

[3] = system: Human immunodeficiency virus 1; assay: Antiviral activity against CXCR4 using HIV-1 NL4.3 infected in human MT4 cells assessed as reduction of viral replication preincubated for 15 mins with cells followed by viral infection measured after 4 days by MTS/PES method; format: functional, organism-based; conditions: Human immunodeficiency virus 1, NL4.3, MT4
Procedure, shortened: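 MT-4 T cells at 3.75×10⁵ cells/mL in RPMI 1640 with 10% FBS and 2 mM L-glutamine, exposed to compounds for 15 min, then infected with HIV-1 NL4.3 (30 pg/well) at 37 °C. After 4 days, viability by MTS/PES absorbance at 490 and 700 nm, used to derive IC50 for viral replication. Mean ± SD, n = 2 or 3.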

| SMILES | CC50 [1] [µM] | IC50 [2] [µM] | pIC50 [2] | IC50 [3] [µM] |
| --- | --- | --- | --- | --- |
| C=C1CN(S(=O)(=O)c2ccc(C)cc2)CCCN(Cc2ccccc2)CCCN(S(=O)(=O)c2ccc3c(c2)OCO3)C1.Cl | > 150 | 1.06 | 5.97 | 14.2 |
| C=C1CN(S(=O)(=O)c2ccccc2)CCCN(Cc2ccccc2)CCCN(S(=O)(=O)c2ccc(C)cc2)C1.Cl | > 150 | 1.46 | 5.84 | > 50 |
| C=C1CN(S(=O)(=O)c2ccc(C)cc2)CCCN(Cc2ccccc2)CCCN(S(=O)(=O)c2ccc(OC)cc2)C1.Cl | > 150 | 0.29 | 6.54 | 0.55 |
| C=C1CN(S(=O)(=O)c2ccc(C)cc2)CCCN(CC2CCCCC2)CCCN(S(=O)(=O)c2ccc(OCCCN)cc2)C1 | 11.6 | > 50 | – | – |
| C=C1CN(S(=O)(=O)c2ccc(C)cc2)CCCN(Cc2ccccc2)CCCN(S(=O)(=O)c2ccccc2N)C1.Cl | 70.3 | 2.12 | 5.66 | 6.93 |
| C=C1CN(S(=O)(=O)c2ccc(C)cc2)CCCN(CC2CCCCC2)CCCN(S(=O)(=O)c2ccc(N(C)C)cc2)C1 | 44 | 0.063 | – | 0.18 |
| C=C1CN(S(=O)(=O)c2ccc(C)cc2)CCCN(CC2CCCCC2)CCCN(S(=O)(=O)c2ccc(OCCCC)cc2)C1 | 13.2 | 1.1 | – | 1.95 |
| C=C1CN(S(=O)(=O)c2ccc(C)cc2)CCCN(Cc2ccccc2)CCCN(S(=O)(=O)c2cccc(N)c2)C1.Cl | > 150 | 1.02 | 5.99 | 6.22 |
| C=C1CN(S(=O)(=O)c2ccc(C)cc2)CCCN(Cc2ccccc2)CCCN(S(=O)(=O)c2cccc([N+](=O)[O-])c2)C1.Cl | > 150 | 2.02 | 5.69 | > 50 |
| C=C1CN(S(=O)(=O)c2ccc(C)cc2)CCCN(Cc2ccccc2)CCCN(S(=O)(=O)N(C)C)C1 | > 150 | 1.58 | – | 12.8 |
| C=C1CN(S(=O)(=O)c2ccc(C)cc2)CCCN(CC2CCCCC2)CCCN(S(=O)(=O)c2ccc(OCC)cc2)C1 | 19.6 | 0.19 | – | 0.62 |
| C=C1CN(S(=O)(=O)c2ccc(C)cc2)CCCN(CC2CCCCC2)CCCN(S(=O)(=O)c2ccc(OC)cc2)C1 | 99 | 0.15 | – | 0.49 |
| C=C1CN(C(=O)c2ccc(C)cc2)CCCN(Cc2ccccc2)CCCN(S(=O)(=O)c2ccc(C)cc2)C1 | 19.9 | 3.78 | – | 3.95 |
| C=C1CN(S(=O)(=O)c2ccc(C)cc2)CCCN(Cc2ccccc2)CCCN(S(=O)(=O)c2ccc(N)cc2)C1.Cl | 63.4 | 2.42 | 5.62 | 7.72 |
| C=C1CN(S(=O)(=O)c2ccc(C)cc2)CCCN(Cc2ccccc2)CCCN(S(=O)(=O)c2ccc3ccccc3c2)C1.Cl | > 150 | 0.55 | 6.26 | 1.35 |
| C=C1CN(C(=O)c2ccc(OC)cc2)CCCN(Cc2ccccc2)CCCN(S(=O)(=O)c2ccc(C)cc2)C1 | 23.6 | 4.22 | – | 3.86 |
| C=C1CN(S(=O)(=O)c2ccc(C)cc2)CCCN(Cc2ccccc2)CCCN(S(=O)(=O)c2ccc(SC)cc2)C1.Cl | > 150 | 0.23 | 6.64 | 1.44 |
| C=C1CN(S(=O)(=O)c2ccc(C)cc2)CCCN(CC2CCCCC2)CCCN(S(=O)(=O)c2ccc(N3CCOCC3)cc2)C1 | > 150 | 0.13 | – | 0.36 |
| C=C1CN(S(=O)(=O)c2ccc(C)cc2)CCCN(CC2CCCCC2)CCCN(S(=O)(=O)c2ccc(-n3cccc3)cc2)C1 | 48 | 0.18 | – | 1.25 |

| SMILES | CC50 [1] [µM] | IC50 [2] [µM] | pIC50 [2] | IC50 [3] [µM] |
| --- | --- | --- | --- | --- |
| C#CCOc1ccc(S(=O)(=O)N2CCCN(Cc3ccccc3)CCCN(S(=O)(=O)c3ccc(C)cc3)CC(=C)C2)cc1.Cl | > 150 | 0.46 | 6.34 | 0.55 |
| C=C1CN(S(=O)(=O)c2ccc(C)cc2)CCCN(Cc2ccccc2)CCCN(S(=O)(=O)c2ccc(OC(=S)N(C)C)cc2)C1.Cl | 106 | 6.28 | 5.2 | > 50 |
| C=C1CN(S(=O)(=O)c2ccc(C)cc2)CCCN(CC2CCCCC2)CCCN(S(=O)(=O)c2ccc(OCCCN3C(=O)c4ccccc4C3=O)cc2)C1 | 32.2 | 0.75 | – | – |
| C=C1CN(S(=O)(=O)c2ccc(C)cc2)CCCN(Cc2ccccc2)CCCN(S(=O)(=O)c2ccc(OC(F)(F)F)cc2)C1.Cl | > 150 | 1.2 | 5.92 | 3.26 |
| C=C1CN(S(=O)(=O)c2ccc(C)cc2)CCCN(Cc2ccccc2)CCCN(S(=O)(=O)c2ccc([N+](=O)[O-])cc2)C1.Cl | > 150 | 5.25 | 5.28 | 35.9 |
| C=C1CN(S(=O)(=O)c2ccc(C)cc2)CCCN(Cc2ccccc2)CCCN(S(=O)(=O)c2ccc(OC)cc2OC)C1.Cl | > 150 | 1.35 | 5.87 | 7 |
| C=C1CN(S(=O)(=O)c2ccc(C)cc2)CCCN(Cc2ccccc2)CCCN(S(=O)(=O)c2ccccc2[N+](=O)[O-])C1.Cl | > 150 | 0.7 | 6.15 | 27.7 |
| C=C1CN(S(=O)(=O)c2ccc(C)cc2)CCCN(Cc2ccccc2)CCCN(S(=O)(=O)c2ccc(OC)c(OC)c2)C1.Cl | > 150 | 0.31 | 6.51 | 0.86 |
| C=C1CN(S(=O)(=O)c2ccc(C)cc2)CCCN(Cc2ccccc2)CCCN(S(=O)(=O)c2ccc(N(C)C)cc2)C1.Cl | > 150 | 0.17 | 6.77 | 0.62 |
| C=C1CN(C(=O)c2ccc(N)cc2)CCCN(Cc2ccccc2)CCCN(S(=O)(=O)c2ccc(C)cc2)C1 | 13.7 | > 50 | – | > 10 |
| C=C1CN(S(=O)(=O)c2ccc(C)cc2)CCCN(CC2CCCCC2)CCCN(S(=O)(=O)c2ccc(O)cc2)C1 | > 150 | 1.14 | – | – |
| C=C1CN(S(=O)(=O)c2ccc(C)cc2)CCCN(Cc2ccccc2)CCCN(S(=O)(=O)c2cccc(N(C)C)c2)C1.Cl | > 150 | 0.79 | 6.1 | > 50 |
| C=C1CN(S(=O)(=O)c2ccc(C)cc2)CCCN(Cc2ccccc2)CCCN(S(=O)(=O)N2CCOCC2)C1.Cl | > 150 | 1.08 | 5.97 | 8.99 |
| C=C1CN(S(=O)(=O)c2ccc(C)cc2)CCCN(CC2CCCCC2)CCCN(S(=O)(=O)c2ccc(N)cc2)C1 | 10.6 | 1 | – | > 10 |
| C=C1CN(S(=O)(=O)c2ccc(C)cc2)CCCN(Cc2ccccc2)CCCN(S(=O)(=O)c2ccc(C)cc2)C1 | – | – | 6.4 | – |
| C=C1CN(C(=O)c2ccccc2)CCCN(Cc2ccccc2)CCCN(S(=O)(=O)c2ccc(C)cc2)C1 | 15.8 | 7.32 | – | > 10 |
| C=C1CN(S(=O)(=O)c2ccc(C)cc2)CCCN(Cc2ccccc2)CCCN(S(=O)(=O)c2ccc(O)cc2)C1.Cl | 13.6 | 3.58 | 5.45 | 2.84 |
| C=C1CN(S(=O)(=O)c2ccc(C)cc2)CCCN(Cc2ccccc2)CCCN(S(=O)(=O)c2ccn(C)c2)C1.Cl | > 150 | 3.17 | 5.5 | > 50 |
| C=C1CN(S(=O)(=O)c2ccc(C)cc2)CCCN(Cc2ccccc2)CCCN(S(=O)(=O)c2ccc(F)cc2)C1.Cl | > 150 | 0.92 | 6.04 | 4.66 |
